In ChEMBL document CHEMBL1833916, “Synthesis and biological evaluation of 4-piperidinecarboxylate and 4-piperidinecyanide derivatives for T-type calcium channel blockers” (Bioorg Med Chem Lett, 2011):
The source made the active and inactive calls. The calls are words filed in the database; no cut-off is given here.

What was measured:
[1] = target: T1, Voltage-dependent T-type calcium channel subunit alpha-1G (Homo sapiens, UniProt O43497); test: Inhibition of T-type calcium channel alpha1G expressed in human HEK293 cells assessed as KCl-induced depolarization at 10 uM after 60 mins by FDSS6000 assay; type: cell-based
[2] = target: Voltage-gated inwardly rectifying potassium channel KCNH2 (Homo sapiens, UniProt Q12809); test: Inhibition of human ERG by patch clamp assay
[3] = target: T1, Voltage-dependent T-type calcium channel subunit alpha-1G; test: Inhibition of T-type calcium channel alpha1G expressed in human HEK293 cells assessed as KCl-induced depolarization after 60 mins by FDSS6000 assay; type: cell-based
[4] = Metabolic stability in human hepatic microsomes at 1 uM after 60 mins by LC-MS/MS analysis; type: ADME, Liver; conditions: 1 h
Summary of the method: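 Human liver microsomes (0.5 mg/ml) with compound (1 μM) in 0.1 M potassium phosphate, pH 7.4, at 37 °C; started with β-NADPH (1.2 mM). Sampled at 0, 5, 15, 30 and 60 min, quenched with acetonitrile containing internal standard, analysed by LC–MS/MS. Reported as % parent remaining; mean of duplicate experiments.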

Rattus norvegicus [5] = test: Antiallodynic activity in rat spinal nerve ligation model of neuropathic pain assessed as inhibition of cold allodynia at 100 mg/kg, po after 5 hrs; type: functional, organism-based; parameters: dose 100 mg/kg
Summary of the method: (§1)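 Rats with induced neuropathic pain, dosed orally at 100 mg/kg (n = 5 per group), with gabapentin 100 mg/kg po as reference. Mechanical and cold allodynia were followed over days after nerve injury and hours after dosing. Significance was tested by unpaired t-test (P < 0.05).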

Rattus norvegicus [6] = test: Antiallodynic activity in rat spinal nerve ligation model of neuropathic pain assessed as suppression of mechanical allodynia at 100 mg/kg, po after 5 hrs; type: functional, organism-based; parameters: dose 100 mg/kg; summary of the method: as §1

T1 sequence (O43497 whole entry): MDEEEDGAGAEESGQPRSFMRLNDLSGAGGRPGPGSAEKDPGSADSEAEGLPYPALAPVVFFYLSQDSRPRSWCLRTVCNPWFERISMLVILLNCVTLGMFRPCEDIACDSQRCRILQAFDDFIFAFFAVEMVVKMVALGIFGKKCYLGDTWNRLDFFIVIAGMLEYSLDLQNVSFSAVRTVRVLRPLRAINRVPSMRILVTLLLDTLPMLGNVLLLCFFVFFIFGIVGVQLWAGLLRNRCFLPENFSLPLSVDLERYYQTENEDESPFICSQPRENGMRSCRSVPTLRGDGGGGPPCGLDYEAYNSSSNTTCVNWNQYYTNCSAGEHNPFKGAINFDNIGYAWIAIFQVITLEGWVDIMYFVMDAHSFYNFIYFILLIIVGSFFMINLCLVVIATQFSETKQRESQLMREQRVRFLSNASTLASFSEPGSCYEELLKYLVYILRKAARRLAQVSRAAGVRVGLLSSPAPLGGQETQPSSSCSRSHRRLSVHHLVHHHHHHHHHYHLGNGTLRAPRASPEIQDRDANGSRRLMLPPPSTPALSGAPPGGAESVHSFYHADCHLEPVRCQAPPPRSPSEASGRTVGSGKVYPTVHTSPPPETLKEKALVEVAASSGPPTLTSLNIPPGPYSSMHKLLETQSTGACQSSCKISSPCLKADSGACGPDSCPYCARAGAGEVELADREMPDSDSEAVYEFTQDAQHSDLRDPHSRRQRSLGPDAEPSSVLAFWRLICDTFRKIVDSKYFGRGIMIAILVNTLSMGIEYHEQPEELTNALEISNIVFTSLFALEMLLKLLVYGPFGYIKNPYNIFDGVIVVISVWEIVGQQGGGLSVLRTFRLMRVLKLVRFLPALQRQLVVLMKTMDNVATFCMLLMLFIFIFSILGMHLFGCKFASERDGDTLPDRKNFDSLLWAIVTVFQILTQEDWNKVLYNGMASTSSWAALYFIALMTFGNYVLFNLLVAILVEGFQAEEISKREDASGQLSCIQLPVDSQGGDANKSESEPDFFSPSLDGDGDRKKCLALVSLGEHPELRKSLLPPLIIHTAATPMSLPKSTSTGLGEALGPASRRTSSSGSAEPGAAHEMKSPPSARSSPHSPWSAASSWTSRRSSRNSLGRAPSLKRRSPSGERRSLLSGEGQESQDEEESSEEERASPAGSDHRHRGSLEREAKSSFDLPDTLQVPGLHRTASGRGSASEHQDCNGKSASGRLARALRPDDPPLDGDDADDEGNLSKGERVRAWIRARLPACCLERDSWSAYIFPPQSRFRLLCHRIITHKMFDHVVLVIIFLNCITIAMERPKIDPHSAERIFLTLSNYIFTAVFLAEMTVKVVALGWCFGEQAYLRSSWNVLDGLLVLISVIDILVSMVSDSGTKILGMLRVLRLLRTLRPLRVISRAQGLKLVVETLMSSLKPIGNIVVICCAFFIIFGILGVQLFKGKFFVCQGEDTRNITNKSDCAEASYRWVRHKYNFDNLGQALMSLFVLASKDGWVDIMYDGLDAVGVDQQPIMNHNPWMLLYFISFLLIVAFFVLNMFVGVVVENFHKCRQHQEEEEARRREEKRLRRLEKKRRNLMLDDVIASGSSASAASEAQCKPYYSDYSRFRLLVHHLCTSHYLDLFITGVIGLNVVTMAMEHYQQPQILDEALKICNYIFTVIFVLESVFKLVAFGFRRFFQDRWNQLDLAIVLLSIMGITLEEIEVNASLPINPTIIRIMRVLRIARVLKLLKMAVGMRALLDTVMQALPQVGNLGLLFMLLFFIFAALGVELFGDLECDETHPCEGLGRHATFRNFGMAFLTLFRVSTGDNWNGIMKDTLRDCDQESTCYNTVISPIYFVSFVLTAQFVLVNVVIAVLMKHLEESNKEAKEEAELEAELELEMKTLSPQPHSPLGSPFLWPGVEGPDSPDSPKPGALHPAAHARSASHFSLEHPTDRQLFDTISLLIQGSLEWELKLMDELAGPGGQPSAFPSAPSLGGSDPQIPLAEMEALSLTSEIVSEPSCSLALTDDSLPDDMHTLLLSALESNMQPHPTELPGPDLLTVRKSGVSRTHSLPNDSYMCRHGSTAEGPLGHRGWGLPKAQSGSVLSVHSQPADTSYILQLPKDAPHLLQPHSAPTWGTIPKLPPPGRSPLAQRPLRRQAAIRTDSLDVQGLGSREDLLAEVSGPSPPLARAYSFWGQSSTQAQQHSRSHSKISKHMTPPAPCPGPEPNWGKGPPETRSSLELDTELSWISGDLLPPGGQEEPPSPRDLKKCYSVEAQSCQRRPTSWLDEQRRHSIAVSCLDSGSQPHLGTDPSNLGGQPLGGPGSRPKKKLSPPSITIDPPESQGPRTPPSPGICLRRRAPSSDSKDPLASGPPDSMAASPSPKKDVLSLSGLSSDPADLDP
Voltage-gated inwardly rectifying potassium channel KCNH2, sequence (Q12809 whole entry): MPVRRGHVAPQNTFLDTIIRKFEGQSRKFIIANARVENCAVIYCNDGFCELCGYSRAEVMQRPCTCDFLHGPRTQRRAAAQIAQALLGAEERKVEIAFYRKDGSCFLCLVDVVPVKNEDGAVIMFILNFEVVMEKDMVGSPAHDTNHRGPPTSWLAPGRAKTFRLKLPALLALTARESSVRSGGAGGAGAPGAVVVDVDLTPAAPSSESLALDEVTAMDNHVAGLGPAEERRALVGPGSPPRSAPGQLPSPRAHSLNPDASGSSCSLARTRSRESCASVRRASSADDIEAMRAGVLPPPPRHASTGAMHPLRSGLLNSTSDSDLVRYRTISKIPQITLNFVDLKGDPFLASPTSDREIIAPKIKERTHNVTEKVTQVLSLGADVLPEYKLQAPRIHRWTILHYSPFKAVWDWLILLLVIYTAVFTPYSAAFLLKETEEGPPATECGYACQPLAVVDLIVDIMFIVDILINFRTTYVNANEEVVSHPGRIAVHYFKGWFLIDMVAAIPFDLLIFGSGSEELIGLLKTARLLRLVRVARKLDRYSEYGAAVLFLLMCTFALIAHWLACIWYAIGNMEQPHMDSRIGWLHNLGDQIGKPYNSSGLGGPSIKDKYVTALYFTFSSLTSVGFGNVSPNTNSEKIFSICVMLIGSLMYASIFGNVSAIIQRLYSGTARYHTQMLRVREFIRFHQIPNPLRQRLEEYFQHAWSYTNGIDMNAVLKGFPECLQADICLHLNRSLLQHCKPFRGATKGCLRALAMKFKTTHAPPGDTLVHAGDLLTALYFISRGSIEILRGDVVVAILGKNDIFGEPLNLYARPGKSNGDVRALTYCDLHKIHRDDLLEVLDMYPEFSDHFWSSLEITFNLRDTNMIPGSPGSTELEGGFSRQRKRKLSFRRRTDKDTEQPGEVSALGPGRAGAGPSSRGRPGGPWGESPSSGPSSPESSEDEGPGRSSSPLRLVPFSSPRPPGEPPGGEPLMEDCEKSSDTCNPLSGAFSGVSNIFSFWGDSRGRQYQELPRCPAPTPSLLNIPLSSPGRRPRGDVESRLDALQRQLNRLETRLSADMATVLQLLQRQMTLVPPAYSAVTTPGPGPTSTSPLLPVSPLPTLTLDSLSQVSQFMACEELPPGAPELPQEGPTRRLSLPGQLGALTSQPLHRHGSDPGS

SMILES	inhibition [1] [%]	IC50 [2] [nM]	further results
COc1ccccc1CN1CCC(C#N)(CNC(=O)c2cc(Cl)cc(Cl)c2)CC1	19.3	–	–
CC(C)Cc1cc(C(=O)NCC2(C#N)CCN(Cc3ccc(C(F)(F)F)cc3)CC2)nn1-c1ccccc1	13.9	–	–
COC(=O)C1(CNC(=O)c2cc(OC)cc(OC)c2)CCN(Cc2ccccc2OC)CC1	46.8	1900	–
COc1cc(OC)cc(C(=O)NCC2(C#N)CCN(Cc3cccc(C(F)(F)F)c3)CC2)c1	15.8	–	–
COc1cc(OC)cc(C(=O)NCC2(C#N)CCN(Cc3ccccc3C(F)(F)F)CC2)c1	45.4	4760	–
COc1ccccc1CN1CCC(C#N)(CNC(=O)c2cc(CC(C)C)n(-c3ccccc3)n2)CC1	50.9	–	–
CC(C)Cc1cc(C(=O)NCC2(C#N)CCN(Cc3cccc(C(F)(F)F)c3)CC2)nn1-c1ccccc1	15.8	–	–
COC(=O)C1(CNC(=O)c2cc(Cl)cc(Cl)c2)CCN(Cc2ccc(OC)cc2)CC1	74.5	–	–
COc1ccc(CN2CCC(C#N)(CNC(=O)c3cc(Cl)cc(Cl)c3)CC2)cc1	16.1	–	–
N#CC1(CNC(=O)c2cc(Cl)cc(Cl)c2)CCN(CCc2ccccc2)CC1	71.8	360	–
CC(C)Cc1cc(C(=O)NCC2(C#N)CCN(CCc3ccccc3)CC2)nn1-c1ccccc1	61.9	–	–
COc1cccc(CN2CCC(C#N)(CNC(=O)c3cc(CC(C)C)n(-c4ccccc4)n3)CC2)c1	60.4	1500	–
COC(=O)C1(CNC(=O)c2cc(OC)cc(OC)c2)CCN(Cc2ccc(C(F)(F)F)cc2)CC1	64.3	–	IC50 [3]: 4180 nM; Stability [4]: Unstable
COC(=O)C1(CNC(=O)c2cc(Cl)cc(Cl)c2)CCN(CC2=Cc3ccccc3OC2(C)C)CC1	33.9	13800	–
N#CC1(CNC(=O)c2cc(Cl)cc(Cl)c2)CCN(Cc2ccc(C(F)(F)F)cc2)CC1	8.7	–	–
COC(=O)C1(CNC(=O)c2cc(OC)cc(OC)c2)CCN(CC2=Cc3ccccc3OC2(C)C)CC1	58	–	–
COc1cc(OC)cc(C(=O)NCC2(C#N)CCN(CC3=Cc4ccccc4OC3(C)C)CC2)c1	44.3	4730	–
COc1cccc(CN2CCC(C#N)(CNC(=O)c3cc(OC)cc(OC)c3)CC2)c1	60.4	–	–
COC(=O)C1(CNC(=O)c2cc(Cl)cc(Cl)c2)CCN(Cc2cccc(OC)c2)CC1	73	360	–
COC(=O)C1(CNC(=O)c2cc(Cl)cc(Cl)c2)CCN(Cc2ccc(C(F)(F)F)cc2)CC1	43.3	290	–
COC(=O)C1(CNC(=O)c2cc(OC)cc(OC)c2)CCN(Cc2cccc(OC)c2)CC1	56.2	310	–

SMILES	inhibition [1] [%]	IC50 [2] [nM]	further results
COC(=O)C1(CNC(=O)c2cc(OC)cc(OC)c2)CCN(Cc2ccc(OC)cc2)CC1	59	480	–
COC(=O)C1(CNC(=O)c2cc(Cl)cc(Cl)c2)CCN(Cc2ccccc2OC)CC1	68.5	160	–
COc1ccc(CN2CCC(C#N)(CNC(=O)c3cc(OC)cc(OC)c3)CC2)cc1	53	–	–
COc1ccc(CN2CCC(C#N)(CNC(=O)c3cc(CC(C)C)n(-c4ccccc4)n3)CC2)cc1	53	–	–
COC(=O)C1(CNC(=O)c2cc(OC)cc(OC)c2)CCN(Cc2cccc(C(F)(F)F)c2)CC1	72	2800	Stability [4]: Unstable
COC(=O)C1(CNC(=O)c2cc(Cl)cc(Cl)c2)CCN(Cc2ccccc2C(F)(F)F)CC1	44.1	–	–
COC(=O)C1(CNC(=O)c2cc(OC)cc(OC)c2)CCN(CCc2ccccc2)CC1	65	–	–
CC1(C)Oc2ccccc2C=C1CN1CCC(C#N)(CNC(=O)c2cc(Cl)cc(Cl)c2)CC1	13.6	–	–
COc1cc(OC)cc(C(=O)NCC2(C#N)CCN(CCc3ccccc3)CC2)c1	61.9	1570	Stability [4]: Unstable
N#CC1(CNC(=O)c2cc(Cl)cc(Cl)c2)CCN(Cc2cccc(C(F)(F)F)c2)CC1	8.76	–	–
N#CC1(CNC(=O)c2cc(Cl)cc(Cl)c2)CCN(Cc2ccccc2C(F)(F)F)CC1	9.99	–	–
COc1cc(OC)cc(C(=O)NCC2(C#N)CCN(Cc3ccc(C(F)(F)F)cc3)CC2)c1	13.9	–	–
COC(=O)C1(CNC(=O)c2cc(OC)cc(OC)c2)CCN(Cc2ccccc2C(F)(F)F)CC1	63.6	4980	Stability [4]: Unstable
COc1cc(OC)cc(C(=O)NCC2(C#N)CCN(Cc3ccccc3OC)CC2)c1	50.9	920	–
COC(=O)C1(CNC(=O)c2cc(Cl)cc(Cl)c2)CCN(Cc2cccc(C(F)(F)F)c2)CC1	72	–	–
NCC1(CC(=O)O)CCCCC1	–	–	inhibition (Rattus norvegicus [5]): Active; Activity (Rattus norvegicus [6]): Active
CC(C)Cc1cc(C(=O)NCC2(C#N)CCN(Cc3ccccc3C(F)(F)F)CC2)nn1-c1ccccc1	45.4	4760	–
COc1cccc(CN2CCC(C#N)(CNC(=O)c3cc(Cl)cc(Cl)c3)CC2)c1	8.33	–	–
COc1cc(OC)cc(C(=O)NCC2(C(=O)O)CCN(Cc3ccc(C(F)(F)F)cc3)CC2)c1.Cl	–	–	inhibition (Rattus norvegicus [5]): Active; Activity (Rattus norvegicus [6]): Active; IC50 [3]: 7310 nM; Stability [4]: Stable
CC(C)Cc1cc(C(=O)NCC2(C#N)CCN(CC3=Cc4ccccc4OC3(C)C)CC2)nn1-c1ccccc1	44.3	4730	–
COC(=O)C1(CNC(=O)c2cc(Cl)cc(Cl)c2)CCN(CCc2ccccc2)CC1	77.2	–	–
